ChEMBL document CHEMBL3994584, “Identification of novel fluorescent probes preventing PrPSc replication in prion diseases” (Eur J Med Chem, 2017)

Assay: Antiprion activity against mouse prion protein RML infected mouse ScN2a cells assessed as reduction in proteinase K-resistant PrPSc level incubated for 5 days followed by proteinase K digestion by Western blot method
Settings: 120 h
Method in brief: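 RML-infected ScN2a cells were treated with 0.1, 1 and 10 μM for 5 days, with DMSO ≤0.1% final. Lysates (500 μg protein) were digested with 10 μg PK for 1 h at 37 °C, stopped with 2 mM PMSF and ultracentrifuged. Pellets were run on SDS-PAGE and immunoblotted with anti-PrP Fab W226, with ECL detection. Densitometry gave PK-resistant PrPSc over total PrP, with untreated set to 100%. Three independent experiments.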

Structure (SMILES) | EC50 (read-out: EC50) [nM] | EC50 (read-out: pEC50 (converted)) [nM]
CN1CCN(c2cc(-c3ccc(-c4csc(NC(=O)C5CC5)n4)cc3)ccn2)CC1 | 682 | 676
Cc1cccc(Nc2nc(-c3cc(-c4ccccc4)no3)cs2)n1 | 820 | 813
c1ccc(-c2cc(-c3csc(Nc4ccc5ccccc5n4)n3)on2)cc1 | 800 | 794
FC(F)(F)c1csc(Nc2ccc3ccccc3n2)n1 | 8660 | 8710
CN1CCN(c2ccc(-c3ccc(-c4csc(NC(=O)C5CC5)n4)cc3)cn2)CC1 | 70 | 70.8
COc1ccc(-c2csc(Nc3cccnc3)n2)cc1OC | 28000 | 28200
c1ccc(-c2cc(-c3csc(Nc4ccccn4)n3)on2)cc1 | 600 | 603
Cc1cccc(Nc2nc(-c3ccc(O)cc3O)cs2)n1 | 3900 | 3890
c1ccc2nc(Nc3nc(-c4ccncc4)cs3)ccc2c1 | 310 | 309
COCCOc1ccc(-c2ccc(-c3csc(Nc4cccc(C)n4)n3)cc2)cn1 | 137 | 138
COc1ccc(-c2csc(Nc3cccc(C)n3)n2)cc1OC | 3010 | 3020
Cc1cccc(Nc2nc(-c3ccc(-c4c(C)noc4C)cc3)cs2)n1 | 2130 | 2140
COc1ccc(-c2csc(Nc3ccc4ccccc4c3)n2)cc1OC | 390 | 389
Cc1ccc(Nc2nc(-c3cc(-c4ccccc4)no3)cs2)nc1 | 940 | 933
O=C(Nc1nc(-c2ccc(-c3ccccc3)cc2)cs1)C1CC1 | 248 | 245
c1ccc(-c2cc(-c3csc(Nc4ccc(-c5cnco5)cc4)n3)on2)cc1 | 57 | 57.5
CN(C)c1cccc(Nc2nc(-c3ccc(-c4ccccc4)cc3)cs2)n1 | 699 | 692
CC(=O)Nc1nc(-c2ccc(-c3ccccc3)cc2)cs1 | 119 | 120
COc1ccc(NC(=O)c2csc(Nc3ccc(C)cn3)n2)cc1OC | 2440 | 2450
COCCOc1cc(-c2ccc(-c3csc(NC(=O)C4CC4)n3)cc2)ccn1 | 1320 | 1320
CN1CCN(c2cccc(Nc3nc(-c4ccc(-c5ccccc5)cc4)cs3)n2)CC1 | 1180 | 1170

Structure (SMILES) | EC50 (read-out: EC50) [nM] | EC50 (read-out: pEC50 (converted)) [nM]
COc1ccc(-c2csc(Nc3ccc(C(F)(F)F)cn3)n2)cc1OC | 2530 | 2510
COCCOc1cc(-c2ccc(-c3csc(Nc4cccc(C)n4)n3)cc2)ccn1 | 153 | 155
c1ccc(-c2ccc(-c3csc(Nc4ccc5ccccc5n4)n3)s2)nc1 | 2010 | 2000
Cc1ccc(Nc2nc(-c3ccncc3)cs2)nc1 | 1570 | 1580
COc1ccc(-c2csc(Nc3ccccc3)n2)cc1OC | 8200 | 8130
c1ccc2oc(-c3csc(Nc4ccc(-c5cnco5)cc4)n3)cc2c1 | 228 | 229
COc1cc2c(cc1OC)-c1nc(Nc3ccc(C)cn3)sc1C2 | 5590 | 5620
Cc1ccc(Nc2nc3c(s2)Cc2ccccc2-3)nc1 | 2440 | 2450
Cc1cccc(Nc2nc(-c3ccc(-c4ccc(N(C)C)nc4)cc3)cs2)n1 | 69 | 69.2
Cc1ccnc(Nc2nc(-c3cc(-c4ccc(Cl)cc4)no3)cs2)c1 | 850 | 851
COc1ccc(-c2csc(Nc3ccc(C)cn3)n2)c(OC)c1 | 3130 | 3160
COc1ccc(-c2csc(NC(=O)c3ccc4ccccc4n3)n2)cc1OC | 8180 | 8130
Cc1cccc(Nc2nc(-c3ccc(O)c(O)c3)cs2)n1 | 2500 | 2510
Oc1ccc(-c2csc(Nc3ccccn3)n2)cc1O | 10000 | 10000
COc1ccc(-c2csc(Nc3ccc(C)cn3)n2)cc1OC | 790 | 794
Cc1ccc(Nc2nc(-c3ccccc3)cs2)nc1 | 7880 | 7940
COCCOc1ccc(-c2ccc(-c3csc(NC(=O)C4CC4)n3)cc2)cn1 | 118 | 117
COc1ccnc(Nc2nc(-c3cc(-c4ccccc4)no3)cs2)c1 | 250 | 251
Cc1cccc(Nc2nc(-c3ccc(-c4ccncc4C)cc3)cs2)n1 | 618 | 617
CC(=O)Nc1ccc(-c2csc(Nc3ccccn3)n2)cc1 | 8500 | 8510
Cc1cccc(Nc2nc(-c3ccc(-c4ccccc4)cc3)cs2)n1 | 2290 | 1260
